Experiment [1] can be described thus: reducers of endogenous Her2 protein level, primary screen, SKBR3 breast tumor cells, AlphaScreen, ATP viability (AID 461).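 On Her2 level: lower value means less Her2 protein in the cells.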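 On viability: percent of carrier control wells set as 100% viability.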 The following applies: 18-24 h, measured here: SKBR3 viability, ATP luminescence, at 10 µM.
Experiment [2] addresses Receptor tyrosine-protein kinase erbB-2 (Homo sapiens) (UniProt P04626). The description is as above. As to conditions: 18-24 h, at 10 µM, stronger effect = lower value.
Experiment [3] is described as follows: SK-BR-3 cell growth inhibitors, pilot screen, 24 h, human (AID 572;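 active means viability at or below 10% of carrier control in both of two separate runs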;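 further: compound exposure lasted between 18 and 24 h rather than exactly 24 h; 100% = carrier-treated control wells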). The following applies: SK-BR-3 viability, CellTiter-Glo luminescence, at 10 µM, stronger effect = lower value. In general terms: In ATP-based viability assays light output follows the ATP content of the culture.
The nature of experiment [4]: HUVEC growth inhibition – cell-based, human, primary screen (AID 575;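 active means viability at or below 30% in both replicate assays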;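 further: 100% = median of untreated cell wells with 0.1% DMSO on each plate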). As to conditions: HUVEC proliferation, CellTiter-Glo luminescence, 72 h; at 10 µM; stronger effect = lower value. An outline of the steps: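 Assay system: primary human umbilical vein endothelial cells / Buffer or medium: endothelial basal medium with 2% FBS plus growth supplements / Compound dosing: one dose, 10 µM final, 0.1% DMSO / Timing: 72 h treatment at 37 °C / Signal: CTG luminescence / Benchmarks: 32 DMSO-only cell-control wells (high), 32 MePR drug-control wells (low) per plate / Plate: collagen-coated 384-well format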

The nature of experiment [5]: growth inhibitors of H69AR lung tumor, primary screen, human, duplicate replicates (AID 580;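 active means viability at or under a set limit in both replicates, limit being median viability minus 3 SD, cut at about 48% in these data, passing the limit was not always enough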;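 further: 100% = mean luminescence of untreated wells and 0% = no signal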). The following applies: H69AR lung tumor cells viability, ATP luminescence, 72 h; at 10 µM; stronger effect = lower value.
Experiment [6] can be described thus: reversal of MRP1-mediated doxorubicin resistance, pilot screen, H69AR cells, doxorubicin co-treatment (AID 601;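 active means viability loss from added drug above about 55%, and viability with drug at most 40%, in both replicates, limit read from the data, passing the limit was not always enough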). The following applies: CellTiter-Glo, 72 h, at 10 µM; for differential viability (reversal): stronger effect = higher value.
The nature of experiment [7]: 384-well plate pilot, post-Golgi transport modulator project, inhibition of yeast transport mutant growth (AID 636; in the data active means inhibition above about 31%). The following applies: absorbance 615 nm, about 18 h, stronger effect = higher value.
A short description of experiment [8]: growth suppression of yeast trafficking mutant, preliminary HTS, modulators of trafficking downstream of Golgi apparatus project, 1536-format plate, OD 615 nm (AID 637; in the data active means inhibition above about 30%). The following applies: yeast transport mutant growth, absorbance 615 nm, 18 h; stronger effect = higher value.
Setting [9] is: H69AR cells + 2 uM doxorubicin, measured here: viability with 2 uM doxorubicin, stronger effect = lower value.
The mark [10] stands for this setting: H69AR cells, compound alone cytotoxicity.

Activity calls are given as the source filed them.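 How the source made its calls, unless noted: active means Her2 level under about 52% in both replicate screens, with viability over 70% of control (limit read from the data); inconclusive means Her2 under the limit in one screen only, or viability under 70%; inactive means Her2 level above the set limit.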

Here are results for 16 compounds from PubChem BioAssay.

Receptor tyrosine-protein kinase erbB-2 (Homo sapiens), sequence (P04626 whole entry, looked up): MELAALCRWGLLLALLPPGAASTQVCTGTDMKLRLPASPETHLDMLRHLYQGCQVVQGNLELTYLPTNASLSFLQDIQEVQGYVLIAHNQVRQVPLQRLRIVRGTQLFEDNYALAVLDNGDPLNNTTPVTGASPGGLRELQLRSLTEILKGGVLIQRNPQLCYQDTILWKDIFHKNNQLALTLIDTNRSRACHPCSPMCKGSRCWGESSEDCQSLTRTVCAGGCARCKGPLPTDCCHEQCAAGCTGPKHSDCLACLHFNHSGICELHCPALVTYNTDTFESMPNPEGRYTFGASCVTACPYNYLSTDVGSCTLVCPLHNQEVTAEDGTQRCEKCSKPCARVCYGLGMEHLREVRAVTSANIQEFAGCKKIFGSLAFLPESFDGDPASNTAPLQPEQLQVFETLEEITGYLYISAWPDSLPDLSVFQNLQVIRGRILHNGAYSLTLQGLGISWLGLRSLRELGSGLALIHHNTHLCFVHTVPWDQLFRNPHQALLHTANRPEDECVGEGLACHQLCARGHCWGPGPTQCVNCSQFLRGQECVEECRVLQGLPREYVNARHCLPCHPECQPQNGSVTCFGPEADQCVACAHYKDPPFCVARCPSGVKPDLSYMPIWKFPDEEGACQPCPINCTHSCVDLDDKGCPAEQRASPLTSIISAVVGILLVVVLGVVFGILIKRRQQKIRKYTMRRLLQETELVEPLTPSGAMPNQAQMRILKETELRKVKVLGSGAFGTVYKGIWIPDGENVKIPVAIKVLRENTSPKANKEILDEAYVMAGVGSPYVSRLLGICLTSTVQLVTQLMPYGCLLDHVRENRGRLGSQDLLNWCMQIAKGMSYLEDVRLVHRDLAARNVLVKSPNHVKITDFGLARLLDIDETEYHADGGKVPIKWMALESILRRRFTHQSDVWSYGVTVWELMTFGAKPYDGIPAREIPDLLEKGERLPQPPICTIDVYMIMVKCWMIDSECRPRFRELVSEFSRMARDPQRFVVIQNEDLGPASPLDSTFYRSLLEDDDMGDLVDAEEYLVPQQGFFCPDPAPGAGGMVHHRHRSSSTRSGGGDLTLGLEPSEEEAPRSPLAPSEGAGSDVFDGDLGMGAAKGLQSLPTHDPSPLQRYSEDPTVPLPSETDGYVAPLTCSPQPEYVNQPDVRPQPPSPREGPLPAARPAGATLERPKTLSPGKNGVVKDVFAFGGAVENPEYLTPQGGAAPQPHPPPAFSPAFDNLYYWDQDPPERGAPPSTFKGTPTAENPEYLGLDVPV

For orientation: viability means a read-out of living cells in per cent, often relative to untreated cells. The term inhibition denotes the change of the read-out against control, counted positive when it falls. Regarding `CCOc1ccc(-c2nc(C#N)c(N3CCCCCC3)o2)cc1`, the viability was 138% in experiment [1]; 138% (inactive) in experiment [3]; 79.5% (inactive) in experiment [4]; 94.7% (inactive) in experiment [5]; 95.2% in experiment [6] (setting [9]); 94.7% in experiment [6] (setting [10]). Besides, the Her2 level in experiment [2] was 82% (inactive). In addition, in experiment [6] (H69AR cells + 2 uM doxorubicin), the differential viability (reversal) is -0.54% (inactive). Further, the inhibition was 0.64% (inactive) in experiment [7] and -0.17% (inactive) in experiment [8].

For the compound `Cc1cc(NC(=O)CN2CCC(O)(c3cccc(F)c3)CC2)no1`, the viability in experiment [1] is 97%; in experiment [3], 97% (inactive); in experiment [4], 110% (inactive); in experiment [5] it was 109% (inactive); in experiment [6] (setting [9]), 86.6%; in experiment [6] (setting [10]), 109%. For the same compound, in experiment [2], the Her2 level was 107% (inactive). The differential viability (reversal) in experiment [6] (H69AR cells + 2 uM doxorubicin) is 22.5% (inactive). The inhibition in experiment [7] is -0.27% (inactive); in experiment [8] it was -6.83% (inactive).

Turning to `CCn1c(COc2cccc3ccccc23)nnc1SCC(N)=O`, the viability in experiment [1] was 96%; in experiment [3] it was 96% (inactive); in experiment [4] it was 91% (inactive); in experiment [5] it was 91.1% (inactive); in experiment [6] (setting [9]) it was 78.2%; in experiment [6] (setting [10]), 91.1%. The Her2 level in experiment [2] is 75% (inactive). Further, the differential viability (reversal) in experiment [6] (H69AR cells + 2 uM doxorubicin) was 13% (inactive). The inhibition is -4.21% (inactive) in experiment [7] and 0.18% (inactive) in experiment [8].

Consider `CC(C)Oc1ccc(N2CC(C(=O)Nc3ccccc3F)CC2=O)cc1` (stereo not given), for which the viability in experiment [1] was 101%; in experiment [3] it was 101% (inactive); in experiment [4], 92.6% (inactive); in experiment [5], 97.6% (inactive); in experiment [6] (setting [9]), 89.1%; in experiment [6] (setting [10]), 97.6%. Also, the Her2 level in experiment [2] was 122% (inactive). For the same compound, the differential viability (reversal) in experiment [6] (H69AR cells + 2 uM doxorubicin) was 8.51% (inactive). The figures for the inhibition in experiment [7] and in experiment [8] were -1.17% (inactive) and -10.3% (inactive), respectively.

In the case of `COc1cccc(-c2cc(C(=O)NCc3ccc(Cl)cc3)no2)c1`, the viability in experiment [1] was 84%; in experiment [3], 84% (inactive); in experiment [4], 97% (inactive); in experiment [5] it was 89.3% (inactive); in experiment [6] (setting [9]) it was 84.2%; in experiment [6] (setting [10]), 89.3%. Further, in experiment [2], the Her2 level was 94% (inactive). Further, the differential viability (reversal) in experiment [6] (H69AR cells + 2 uM doxorubicin) is 5.11% (inactive). For the same compound, the inhibition is -6.62% (inactive) in experiment [7] and 0.82% (inactive) in experiment [8].

Consider `Cc1cc(C)c(Cn2c(=O)n(CCCC(=O)NCc3ccco3)c(=O)c3ccccc32)c(C)c1`, for which the viability in experiment [1] was 99%; in experiment [3] it was 99% (inactive); in experiment [4] it was 89.4% (inactive); in experiment [5], 94.9% (inactive); in experiment [6] (setting [9]), 83.5%; in experiment [6] (setting [10]), 94.9%. In addition, the Her2 level in experiment [2] was 97.5% (inactive). In experiment [6] (H69AR cells + 2 uM doxorubicin), the differential viability (reversal) is 11.4% (inactive). Further, the inhibition was -1.45% (inactive) in experiment [7] and 9.18% (inactive) in experiment [8].

Regarding `Cc1cc(NC(=O)CSc2nnc(COc3cccc(C)c3C)n2Cc2ccco2)no1`, the viability in experiment [1] was 102%; in experiment [3], 102% (inactive); in experiment [4], 97.5% (inactive); in experiment [5], 104% (inactive); in experiment [6] (setting [9]), 85%; in experiment [6] (setting [10]), 104%. In addition, the Her2 level in experiment [2] was 94% (inactive). For the same compound, the differential viability (reversal) in experiment [6] (H69AR cells + 2 uM doxorubicin) was 19.5% (inactive). Besides, the inhibition in experiment [7] is -4.59% (inactive); in experiment [8], -0.79% (inactive).

`Cc1ccccc1N1OC2C(=O)N(c3ccc(F)cc3)C(=O)C2C1c1ccccn1` (stereo not given): the viability in experiment [1] is 130%; in experiment [3], 130% (inactive); in experiment [4], 115% (inactive); in experiment [5], 91.4% (inactive); in experiment [6] (setting [9]), 81.5%; in experiment [6] (setting [10]), 91.4%. In addition, the Her2 level in experiment [2] was 116% (inactive). Besides, the differential viability (reversal) in experiment [6] (H69AR cells + 2 uM doxorubicin) is 9.9% (inactive). The inhibition is -5.58% (inactive) in experiment [7] and -2.86% (inactive) in experiment [8].

Take `COc1ccc(CN(C(=O)CNC(=O)c2ccco2)C(C(=O)NC2CCCC2)c2ccco2)cc1` (stereo not given): the viability in experiment [1] was 91%; in experiment [3], 91% (inactive); in experiment [4], 103% (inactive); in experiment [5] it was 95.4% (inactive); in experiment [6] (setting [9]) it was 87.8%; in experiment [6] (setting [10]) it was 95.4%. The Her2 level in experiment [2] is 106% (inactive). Further, the differential viability (reversal) in experiment [6] (H69AR cells + 2 uM doxorubicin) was 7.6% (inactive). Further, the figures for the inhibition in experiment [7] and in experiment [8] were -0.39% (inactive) and -5.48% (inactive), respectively.

Take `c1csc(-c2nc3nc4ccccc4nc3n2Cc2ccc3c(c2)OCO3)c1`: the viability was 98.5% in experiment [1]; 98.5% (inactive) in experiment [3]; 61.6% (inactive) in experiment [4]; 78% (inactive) in experiment [5]; 61.6% in experiment [6] (setting [9]); 78% in experiment [6] (setting [10]). Besides, the Her2 level in experiment [2] is 75% (inactive). Further, the differential viability (reversal) in experiment [6] (H69AR cells + 2 uM doxorubicin) was 16.4% (inactive). Besides, the inhibition was 10.5% (inactive) in experiment [7] and 0.79% (inactive) in experiment [8].

For the compound `N#Cc1nc(-c2ccco2)oc1NCc1ccco1`, the viability in experiment [1] was 94%; in experiment [3], 94% (inactive); in experiment [4], 89.3% (inactive); in experiment [5], 100% (inactive); in experiment [6] (setting [9]) it was 92%; in experiment [6] (setting [10]), 100%. Further, in experiment [2], the Her2 level was 89% (inactive). Also, in experiment [6] (H69AR cells + 2 uM doxorubicin), the differential viability (reversal) was 8.27% (inactive). In addition, the inhibition is -4.13% (inactive) in experiment [7] and -8.25% (inactive) in experiment [8].

`Cc1oc(-c2ccccc2Cl)nc1CSCC(=O)N1CCCC1`: the viability in experiment [1] was 72%; in experiment [3], 72% (inactive); in experiment [4] it was 79.4% (inactive); in experiment [5] it was 99.5% (inactive); in experiment [6] (setting [9]), 85%; in experiment [6] (setting [10]), 99.5%. The Her2 level in experiment [2] was 86.5% (inactive). For the same compound, in experiment [6] (H69AR cells + 2 uM doxorubicin), the differential viability (reversal) is 14.6% (inactive). Moreover, the inhibition was -0.93% (inactive) in experiment [7] and 6.61% (inactive) in experiment [8].

Regarding `CC(=O)c1c(C)nc(C)nc1NC(=O)Cc1ccccc1`, the viability in experiment [1] is 106%; in experiment [3], 106% (inactive); in experiment [4], 93.9% (inactive); in experiment [5] it was 93.9% (inactive); in experiment [6] (setting [9]), 100%; in experiment [6] (setting [10]), 93.9%. Moreover, in experiment [2], the Her2 level is 102% (inactive). In addition, the differential viability (reversal) in experiment [6] (H69AR cells + 2 uM doxorubicin) is -6.36% (inactive). In addition, the inhibition was -5% (inactive) in experiment [7] and -3.55% (inactive) in experiment [8].

In the case of `O=C(CCn1nc(-c2ccccc2)ccc1=O)N1CCCC1`, the viability in experiment [1] was 97%; in experiment [3] it was 97% (inactive); in experiment [4], 114% (inactive); in experiment [5] it was 94.4% (inactive); in experiment [6] (setting [9]), 94.9%; in experiment [6] (setting [10]), 94.4%. In experiment [2], the Her2 level is 96% (inactive). Besides, the differential viability (reversal) in experiment [6] (H69AR cells + 2 uM doxorubicin) was -0.505% (inactive). Besides, the inhibition in experiment [7] is -4.74% (inactive); in experiment [8], 0.48% (inactive).

In the case of `O=C(CN1CCCCCC1)OCCN=C1NS(=O)(=O)c2ccccc21`, the viability in experiment [1] is 108%; in experiment [3], 108% (inactive); in experiment [4], 88.1% (inactive); in experiment [5], 113% (inactive); in experiment [6] (setting [9]), 89.8%; in experiment [6] (setting [10]), 113%. The Her2 level in experiment [2] is 96.5% (inactive). The differential viability (reversal) in experiment [6] (H69AR cells + 2 uM doxorubicin) was 22.9% (inactive). In addition, the values for the inhibition in experiment [7] and in experiment [8] were -2.21% (inactive) and -6.51% (inactive), respectively.

In the case of `COc1ccccc1-c1cc(C(=O)NCCCn2ccnc2)no1`, the viability in experiment [1] was 82%; in experiment [3], 82% (inactive); in experiment [4], 88.5% (inactive); in experiment [5], 97.4% (inactive); in experiment [6] (setting [9]) it was 83.1%; in experiment [6] (setting [10]), 97.4%. The Her2 level in experiment [2] is 80% (inactive). Further, in experiment [6] (H69AR cells + 2 uM doxorubicin), the differential viability (reversal) was 14.3% (inactive). For the same compound, the inhibition in experiment [7] is -7.03% (inactive); in experiment [8] it was -2.17% (inactive).
